Assay results as given in ChEMBL document CHEMBL1138253, “Cytotoxic and apoptotic activities of novel amino analogues of boswellic acids” (2007).
Calls of active or inactive are those of the source. The rule behind the calls is not given here.

Assays:
[1] = system: MCF7; experiment: Cytotoxicity against human MCF7 cells at 10 uM after 48 hrs; type: functional; details: MCF7, 48 h
Procedure, shortened: (§1)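 SRB growth assay. DMSO stock (1 × 10^-2 M) diluted in RPMI-1640 (2 mM glutamine, pH 7.4, 10% FCS, antibiotics). Trypsinized subconfluent cells with >97% viability (trypan blue) seeded at 10^5 cells/ml and grown 24 h, then exposed to compound 48 h at 37 °C, 5% CO2. Fixed with TCA at 4 °C for 1 h, stained with 0.4% SRB, solubilized in 0.01 M Tris pH 10.4, OD read at 540 nm. Run in triplicate; mean of three experiments.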

[2] = system: DU-145; experiment: Cytotoxicity against human DU145 cells at 10 uM after 48 hrs; type: functional; details: DU-145, 48 h; procedure, shortened: as §1
[3] = system: SW-620; experiment: Cytotoxicity against human SW620 cells at 10 uM after 48 hrs; type: functional; details: SW-620, 48 h; procedure, shortened: as §1
[4] = Cytotoxicity against human 502713 cells at 10 uM after 48 hrs; type: functional; details: Homo sapiens, 502713, 48 h; procedure, shortened: as §1
[5] = system: HT-29; experiment: Cytotoxicity against human HT29 cells at 10 uM after 48 hrs; type: functional; details: HT-29, 48 h; procedure, shortened: as §1
[6] = system: MCF7; experiment: Cytotoxicity against human MCF7 cells at 1 uM after 48 hrs; type: functional; details: MCF7, 48 h; procedure, shortened: as §1
[7] = system: DU-145; experiment: Cytotoxicity against human DU145 cells at 1 uM after 48 hrs; type: functional; details: DU-145, 48 h; procedure, shortened: as §1
[8] = system: SW-620; experiment: Cytotoxicity against human SW620 cells at 1 uM after 48 hrs; type: functional; details: SW-620, 48 h; procedure, shortened: as §1
[9] = Cytotoxicity against human 502713 cells at 1 uM after 48 hrs; type: functional; details: Homo sapiens, 502713, 48 h; procedure, shortened: as §1
[10] = system: COLO 205; experiment: Cytotoxicity against human Colo205 cells at 1 uM after 48 hrs; type: functional; details: COLO 205, 48 h; procedure, shortened: as §1
[11] = system: HL-60; experiment: Induction of apoptosis in human HL60 cells assessed as nucleosomal DNA fragmentation at 1 uM after 6 hrs; type: functional, cell-based
Procedure, shortened: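 HL-60 cells (2 × 10^6/3 ml) exposed to 1 µM compound for 6 h, with camptothecin as positive control and DMSO vehicle in untreated controls. DNA was extracted and run on 1.8% agarose gel to look for laddering.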

[12] = system: MCF7; experiment: Cytotoxicity against human MCF7 cells at 50 uM after 48 hrs; type: functional; details: MCF7, 48 h
Procedure, shortened: (§2)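 Stock 1 × 10^-2 M in DMSO, diluted in RPMI-1640 (2 mM glutamine, pH 7.4, 10% FCS, penicillin/streptomycin). Cells grown at 37 C, 5% CO2; subconfluent cells trypsinised, >97% viable by trypan blue. Seeded at 10^5 cells/ml, grown 24 h, then exposed 48 h. TCA fixation at 4 C for 1 h, sulforhodamine B staining, Tris pH 10.4 solubilisation, OD 540 nm. Triplicate; mean of three experiments.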

[13] = system: DU-145; experiment: Cytotoxicity against human DU145 cells at 50 uM after 48 hrs; type: functional; details: DU-145, 48 h; procedure, shortened: as §2
[14] = system: SW-620; experiment: Cytotoxicity against human SW620 cells at 50 uM after 48 hrs; type: functional; details: SW-620, 48 h; procedure, shortened: as §2
[15] = Cytotoxicity against human 502713 cells at 50 uM after 48 hrs; type: functional; details: Homo sapiens, 502713, 48 h; procedure, shortened: as §2
[16] = system: HT-29; experiment: Cytotoxicity against human HT29 cells at 50 uM after 48 hrs; type: functional; details: HT-29, 48 h; procedure, shortened: as §2

CC(=O)O[C@@H]1CC[C@]2(C)[C@H]3CC=C4[C@@H]5[C@@H](C)[C@H](C)CC[C@]5(C)CC[C@@]4(C)[C@]3(C)CC[C@H]2[C@@]1(C)N
inhibition at 10 µM [1]: 10%
inhibition at 10 µM [2]: 92%
inhibition at 10 µM [3]: 80%
inhibition at 10 µM [4]: 96%
inhibition at 10 µM [5]: 44%
inhibition at 1 µM [6]: 0%
inhibition at 1 µM [7]: 0%
inhibition at 1 µM [8]: 18%
inhibition at 1 µM [9]: 6%
inhibition at 1 µM [10]: 34%
Activity [11]: Active

C[C@H]1[C@H](C)CC[C@]2(C)CC[C@]3(C)C(=CC[C@@H]4[C@@]5(C)CC[C@@H](O)[C@](C)(N)[C@@H]5CC[C@]43C)[C@H]12
inhibition at 10 µM [1]: 42%
inhibition at 10 µM [2]: 82%
inhibition at 10 µM [3]: 73%
inhibition at 10 µM [4]: 99%
inhibition at 10 µM [5]: 79%
inhibition at 1 µM [6]: 0%
inhibition at 1 µM [7]: 3%
inhibition at 1 µM [8]: 45%
inhibition at 1 µM [9]: 35%
inhibition at 1 µM [10]: 30%
Activity [11]: Active

CC(=O)O[C@@H]1CC[C@]2(C)[C@H]3C(=O)C=C4[C@@H]5[C@@H](C)[C@H](C)CC[C@]5(C)CC[C@@]4(C)[C@]3(C)CC[C@H]2[C@@]1(C)N
inhibition at 10 µM [1]: 1%
inhibition at 10 µM [2]: 16%
inhibition at 10 µM [3]: 72%
inhibition at 10 µM [4]: 55%
inhibition at 10 µM [5]: 21%
Activity [11]: Active

C[C@H]1[C@H](C)CC[C@]2(C)CC[C@]3(C)C(=CC(=O)[C@@H]4[C@@]5(C)CC[C@@H](O)[C@](C)(N)[C@@H]5CC[C@]43C)[C@H]12
inhibition at 10 µM [1]: 44%
inhibition at 10 µM [2]: 94%
inhibition at 10 µM [3]: 87%
inhibition at 10 µM [4]: 86%
inhibition at 10 µM [5]: 71%
inhibition at 1 µM [6]: 0%
inhibition at 1 µM [7]: 16%
inhibition at 1 µM [8]: 75%
inhibition at 1 µM [9]: 48%
inhibition at 1 µM [10]: 48%
Activity [11]: Active

O=c1[nH]cc(F)c(=O)[nH]1 [FLUOROURACIL]
inhibition at 50 µM [12]: 20%
inhibition at 50 µM [13]: 31%
inhibition at 50 µM [14]: 41%
inhibition at 50 µM [15]: 25%
inhibition at 50 µM [16]: 36%

COc1cccc2c1C(=O)c1c(O)c3c(c(O)c1C2=O)C[C@@](O)(C(=O)CO)C[C@@H]3O[C@H]1C[C@H](N)[C@H](O)[C@H](C)O1 [DOXORUBICIN]
inhibition at 1 µM [6]: 74%
inhibition at 1 µM [7]: 56%
inhibition at 1 µM [8]: 36%
inhibition at 1 µM [9]: 5%
inhibition at 1 µM [10]: 62%

CC[C@@]1(O)C(=O)OCc2c1cc1n(c2=O)Cc2cc3ccccc3nc2-1
Activity [11]: Active

C[C@H]1[C@H](C)CC[C@]2(C)CC[C@]3(C)C(=CC(=O)[C@@H]4[C@@]5(C)CC[C@H](O)[C@](C)(N)[C@@H]5CC[C@]43C)[C@H]12
inhibition at 10 µM [1]: 17%
inhibition at 10 µM [2]: 0%
inhibition at 10 µM [3]: 7%
inhibition at 10 µM [4]: 0%
inhibition at 10 µM [5]: 0%

CCC(=O)N[C@]1(C)[C@@H]2CC[C@]3(C)[C@H](CC=C4[C@@H]5[C@@H](C)[C@H](C)CC[C@]5(C)CC[C@]43C)[C@@]2(C)CC[C@H]1OC(=O)CC
inhibition at 10 µM [1]: 35%
inhibition at 10 µM [2]: 8%
inhibition at 10 µM [3]: 0%
inhibition at 10 µM [4]: 9%
inhibition at 10 µM [5]: 0%

C[C@H]1[C@H](C)CC[C@]2(C)CC[C@]3(C)C(=CC[C@@H]4[C@@]5(C)CC[C@H](O)[C@](C)(N)[C@@H]5CC[C@]43C)[C@H]12
inhibition at 10 µM [1]: 0%
inhibition at 10 µM [2]: 16%
inhibition at 10 µM [3]: 63%
inhibition at 10 µM [4]: 23%
inhibition at 10 µM [5]: 51%
